In ChEMBL document CHEMBL3351461, “Discovery of novel, dual mechanism ERK inhibitors by affinity selection screening of an inactive kinase” (J Med Chem, 2014) one finds Activity, Kd and IC50 data, which are given here for 16 compounds.

SMILES strings stand for the structures. Active and inactive are the calls of the source. No cut-off for these calls is given here. Bounds are passed on as bounds.

Experiment [1] has as its target T1, Dual specificity mitogen-activated protein kinase kinase; MEK1/2 (Homo sapiens) (UniProt P36507+Q02750). Kind of experiment: Binding affinity to phosphorylated MEK (unknown origin) by temperature dependent fluorescence (TdF) assay.
The target of experiment [2] is T2, Mitogen-activated protein kinase 1 (Homo sapiens, UniProt P28482). Kind of experiment: Binding to unphosphorylated ERK2 (unknown origin) by temperature dependent fluorescence (TdF) assay.
Experiment [3] has as its target T1, Dual specificity mitogen-activated protein kinase kinase; MEK1/2 (Homo sapiens). Kind of experiment: Binding affinity to unphosphorylated MEK (unknown origin) by temperature dependent fluorescence (TdF) assay.
For experiment [4], the target named is Mitogen-activated protein kinase 1 (Mus musculus) (UniProt P63085). Kind of experiment: Inhibition of inactive ERK2 (mouse) coupled with human MEK1 using IMAP peptide substrate after 30 mins by coupled ERK2 assay.
Experiment [5] addresses T2, Mitogen-activated protein kinase 1. Kind of experiment: Binding to phosphorylated ERK2 (unknown origin) by temperature dependent fluorescence (TdF) assay.
Experiment [6] shares this target. Kind of experiment: Inhibition of activated ERK2 (unknown origin) using IMAP peptide substrate after 30 mins by activated ERK2 assay. The gist of the method: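 IMAP fluorescence-polarization assay. Started with 1 μM substrate peptide (100 nM fluorescein-labelled) and 30 μM ATP. Run 30 min, stopped with IMAP beads, read after 30 min. N = 2.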

T1 sequence (P36507 whole entry, looked up): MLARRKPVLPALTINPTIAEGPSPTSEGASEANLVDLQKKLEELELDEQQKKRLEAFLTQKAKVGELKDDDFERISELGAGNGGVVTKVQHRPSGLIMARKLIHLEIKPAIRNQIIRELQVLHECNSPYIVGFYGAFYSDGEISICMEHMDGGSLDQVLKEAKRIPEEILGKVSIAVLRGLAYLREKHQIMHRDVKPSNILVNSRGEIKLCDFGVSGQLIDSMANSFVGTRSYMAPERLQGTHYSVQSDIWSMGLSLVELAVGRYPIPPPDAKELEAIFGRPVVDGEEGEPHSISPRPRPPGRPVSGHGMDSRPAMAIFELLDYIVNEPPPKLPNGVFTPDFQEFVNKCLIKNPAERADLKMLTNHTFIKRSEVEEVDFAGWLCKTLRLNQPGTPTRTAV
T1 sequence (Q02750 whole entry, looked up): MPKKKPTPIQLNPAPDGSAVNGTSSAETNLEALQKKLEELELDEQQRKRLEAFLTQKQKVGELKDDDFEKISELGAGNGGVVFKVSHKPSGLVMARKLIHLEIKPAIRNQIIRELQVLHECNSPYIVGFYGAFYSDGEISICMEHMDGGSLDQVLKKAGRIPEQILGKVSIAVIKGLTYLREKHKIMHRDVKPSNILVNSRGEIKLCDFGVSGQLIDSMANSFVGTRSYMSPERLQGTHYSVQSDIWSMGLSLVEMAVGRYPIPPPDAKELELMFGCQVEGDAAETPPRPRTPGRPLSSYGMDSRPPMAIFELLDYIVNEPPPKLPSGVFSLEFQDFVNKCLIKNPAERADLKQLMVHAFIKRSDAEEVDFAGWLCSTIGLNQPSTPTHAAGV
T2 sequence (P28482 whole entry): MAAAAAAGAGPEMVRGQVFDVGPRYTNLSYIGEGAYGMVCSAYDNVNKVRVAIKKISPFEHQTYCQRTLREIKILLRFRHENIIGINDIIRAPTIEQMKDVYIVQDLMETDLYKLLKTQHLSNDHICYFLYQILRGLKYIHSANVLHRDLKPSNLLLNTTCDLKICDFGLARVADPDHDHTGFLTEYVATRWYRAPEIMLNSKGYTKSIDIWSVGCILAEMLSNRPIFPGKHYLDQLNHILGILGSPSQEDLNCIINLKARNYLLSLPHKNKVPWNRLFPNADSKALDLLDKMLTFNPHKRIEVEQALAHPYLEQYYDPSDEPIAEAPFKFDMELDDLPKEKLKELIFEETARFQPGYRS
Chain of Mitogen-activated protein kinase 1 (Mus musculus) (P63085 whole entry, looked up): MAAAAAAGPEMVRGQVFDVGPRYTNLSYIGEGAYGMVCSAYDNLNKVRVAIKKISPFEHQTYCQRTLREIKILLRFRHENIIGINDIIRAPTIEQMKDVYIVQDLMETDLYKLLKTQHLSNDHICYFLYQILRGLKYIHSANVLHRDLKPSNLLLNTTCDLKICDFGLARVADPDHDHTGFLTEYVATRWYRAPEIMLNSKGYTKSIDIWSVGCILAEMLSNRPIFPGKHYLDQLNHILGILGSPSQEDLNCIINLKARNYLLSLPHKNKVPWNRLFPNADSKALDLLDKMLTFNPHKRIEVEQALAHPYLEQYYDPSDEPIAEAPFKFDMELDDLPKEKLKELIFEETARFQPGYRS

Broadly, the Kd is the concentration at which binding is half-saturated. A word on the IC50: it is the concentration that gives 50% inhibition. A high value points to a need for much substance. `CC(=O)c1ccc(N2CCN(C(=O)CN3CC[C@@H](C(=O)Nc4cc(Cl)c(O)c(Cl)c4)C3)CC2)cc1`: the result in experiment [1] and in experiment [3] was inactive. The equilibrium dissociation constant (Kd) in experiment [2] and in experiment [5] was over 10000 nM in each case. The IC50 in experiment [4] is over 10000 nM.

In the case of `CC(=O)c1ccc(N2CCN(C(=O)CN3CC[C@@H](C(=O)Nc4ccc(O)cc4Cl)C3)CC2)cc1`, the result in experiment [1] and in experiment [3] was inactive. In addition, the Kd in experiment [2] and in experiment [5] was over 10000 nM throughout. The results for the IC50 in experiment [6] and in experiment [4] were 50000 nM and 12700 nM, respectively.

Turning to `CC(=O)c1ccc(N2CCN(C(=O)CN3CCC(C(=O)Nc4ccc(O)cc4)C3)CC2)cc1` (racemic), the result in experiment [1] and in experiment [3] was inactive. The Kd turned out to be 1060 nM in experiment [2] and 1890 nM in experiment [5]. The IC50 in experiment [6] amounted to 18600 nM; in experiment [4], 4000 nM.

As to `CC(=O)c1ccc(N2CCN(C(=O)CN3CC[C@@H](C(=O)Nc4ccc(O)c(F)c4)C3)CC2)cc1`, the outcome in experiment [1] and in experiment [3] was inactive. In addition, the Kd is 280 nM in experiment [2] and 630 nM in experiment [5]. Moreover, the IC50 in experiment [6] amounted to 11600 nM; in experiment [4] it was 1300 nM.

For `O=C(Nc1ccc(O)c(Cl)c1)[C@@H]1CCN(CC(=O)N2CCN(c3ccc(Br)cc3)CC2)C1`, the outcome in experiment [1] and in experiment [3] was inactive. Further, the dissociation constant (Kd) in experiment [2] came out at 930 nM; in experiment [5], 2650 nM. Further, the IC50 amounted to 8200 nM in experiment [6] and 5000 nM in experiment [4].

As to `CC(=O)c1ccc(N2CCN(C(=O)CN3CC[C@@H](C(=O)Nc4ccc(O)c(C)c4)C3)CC2)cc1`, the outcome in experiment [1] and in experiment [3] was inactive. The IC50 in experiment [6] stood at 2500 nM; in experiment [4] it was 4200 nM.

Regarding `O=C(Nc1ccc(O)c(Cl)c1)[C@@H]1CCN(CC(=O)N2CCN(c3cccc(Cl)c3)CC2)C1`, the outcome in experiment [1] and in experiment [3] was inactive. Besides, the values for the Kd in experiment [2] and in experiment [5] were 70 nM and 150 nM, respectively. The IC50 in experiment [6] was 2100 nM; in experiment [4] it was 700 nM.

As to `O=C(Nc1ccc(O)c(Cl)c1)[C@@H]1CCN(CC(=O)N2CCN(c3nc4ccccc4s3)CC2)C1`, the result in experiment [1] and in experiment [3] was inactive. In addition, the Kd in experiment [2] stood at 170 nM; in experiment [5] it was 270 nM. The half-inhibitory concentration (IC50) came to 1600 nM in experiment [6] and 480 nM in experiment [4].

Consider `O=C(Nc1ccc(O)cc1)C1CCN(CC(=O)N2CCN(c3cccc(Cl)c3)CC2)C1` (racemic), for which the result in experiment [1] and in experiment [3] was inactive. The Kd in experiment [2] was found to be 920 nM; in experiment [5] it was 1650 nM. For the same compound, the IC50 in experiment [6] was 12200 nM; in experiment [4], 3400 nM.

With `CC(=O)c1ccc(N2CCN(C(=O)CN3CC[C@H](C(=O)Nc4ccc(O)c(Cl)c4)C3)CC2)cc1`, the result in experiment [1] and in experiment [3] was inactive. Besides, the Kd was found to be 360 nM in experiment [2] and 870 nM in experiment [5]. The IC50 in experiment [6] turned out to be 32000 nM; in experiment [4] it was 3600 nM.

Consider `CC(=O)c1ccc(N2CCN(C(=O)CN3CCC(C(=O)Nc4ccc(O)c(Cl)c4)C3)CC2)cc1` (racemic), for which the result in experiment [1] and in experiment [3] was inactive. In addition, the Kd in experiment [2] amounted to 150 nM; in experiment [5], 270 nM. In addition, the results for the IC50 in experiment [6] and in experiment [4] were 4200 nM and 1200 nM, respectively.

Regarding `O=C(NOC[C@H](O)CO)c1ccc(F)c(F)c1Nc1ccc(I)cc1F` [MIRDAMETINIB], the Kd in experiment [2] and in experiment [5] was over 10000 nM in each case. The half-maximal inhibitory concentration (IC50) was over 40000 nM in experiment [6] and 25 nM in experiment [4].

`O=C(Nc1ccc(O)c(Cl)c1)[C@@H]1CCN(CC(=O)N2CCN(c3ccc(-c4ccccc4)cc3)CC2)C1`: the result in experiment [1] and in experiment [3] was inactive. The Kd in experiment [2] came out at 150 nM; in experiment [5], 720 nM. Further, the IC50 was 4400 nM in experiment [6] and 5600 nM in experiment [4].

For the compound `O=C(Nc1ccc(O)c(Cl)c1)[C@@H]1CCN(CC(=O)N2CCN(c3ccc(-c4ccoc4)cc3)CC2)C1`, the result in experiment [1] and in experiment [3] was inactive. Also, the Kd turned out to be 120 nM in experiment [2] and 330 nM in experiment [5]. The IC50 came out at 5500 nM in experiment [6] and 1400 nM in experiment [4].

As for `CC(=O)c1ccc(N2CCN(C(=O)CN3CC[C@@H](C(=O)Nc4ccc(O)c(Br)c4)C3)CC2)cc1`, the result in experiment [1] and in experiment [3] was inactive. The values for the IC50 in experiment [6] and in experiment [4] were 3600 nM and 440 nM, respectively.

On to `O=C(Nc1ccc(O)c(Cl)c1)[C@@H]1CCN(CC(=O)N2CCN(c3ccc(-c4ccsc4)cc3)CC2)C1`, for which the result in experiment [1] and in experiment [3] was inactive. The equilibrium dissociation constant (Kd) in experiment [2] worked out at 290 nM; in experiment [5], 980 nM. Also, the values for the IC50 in experiment [6] and in experiment [4] were 20000 nM and 2100 nM, respectively.
